Test results: ChEMBL document CHEMBL5678802, “Small-molecule p21-activated kinase inhibitor PF-3758309 is a potent inhibitor of oncogenic signaling and tumor growth” (Proc Natl Acad Sci U S A, 2010)
pIC50: −log10 of the molar value. Active and inactive are the calls of the source. No cut-off for these calls is given here.

Assays:
[1] = target: Tyrosine-protein kinase Fgr (Homo sapiens, UniProt P09769); test: Inhibition of human FGR in presence of ATP
NCI-H1581 = test: Antiproliferative activity against human NCI-H1581 cells assessed as inhibition of cell proliferation incubated for 3 days by CellTiter-Glo Luminescent Cell Viability Assay; type: functional, cell-based; conditions: NCI-H1581, 72 h
Procedure, shortened: (§1)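 Cancer cell lines seeded in 384-well plates on day 1; compound added on day 2 and left for 3 days. On day 5 all medium was aspirated, and viable cells were quantified by CellTiter-Glo luminescence, which measures cellular ATP. Dose-dependent effects on proliferation were determined.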

[2] = target: Tyrosine-protein kinase Fyn (Homo sapiens, UniProt P06241); test: Inhibition of human FYN in presence of ATP
Tyrosine-protein kinase Fyn, sequence (P06241 whole entry): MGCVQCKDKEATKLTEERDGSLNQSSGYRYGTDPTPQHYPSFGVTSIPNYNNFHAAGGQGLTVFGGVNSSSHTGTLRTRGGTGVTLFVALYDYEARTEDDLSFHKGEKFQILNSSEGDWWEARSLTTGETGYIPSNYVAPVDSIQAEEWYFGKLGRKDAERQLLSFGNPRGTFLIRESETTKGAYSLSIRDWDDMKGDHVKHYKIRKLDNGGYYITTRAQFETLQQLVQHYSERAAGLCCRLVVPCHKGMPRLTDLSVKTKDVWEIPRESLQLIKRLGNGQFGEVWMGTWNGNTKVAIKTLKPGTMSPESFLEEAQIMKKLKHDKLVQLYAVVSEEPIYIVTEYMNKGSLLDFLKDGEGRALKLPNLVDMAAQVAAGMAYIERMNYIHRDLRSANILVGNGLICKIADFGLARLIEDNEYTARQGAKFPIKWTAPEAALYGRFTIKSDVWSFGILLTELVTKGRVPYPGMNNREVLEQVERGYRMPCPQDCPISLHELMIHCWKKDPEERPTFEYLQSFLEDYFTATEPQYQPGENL

HCT-116 [3] = test: Induction of cell cycle arrest in human HCT-116 cells assessed as accumulation of cells at S phase at 100 nM measured after 48 hrs by fluorescence activated cell sorter analysis (reference value: 26.15%); type: functional
[4] = Antiproliferative activity against human PaTu 8902 cells assessed as inhibition of cell proliferation incubated for 3 days by CellTiter-Glo Luminescent Cell Viability Assay; type: functional, cell-based; conditions: PaTu 8902, 72 h
Procedure, shortened: (§2)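 Cells of each line were plated in 384-well plates on day 1 and exposed to compound from day 2 for 3 days. On day 5 all medium was aspirated. Viable cell number was read by CellTiter-Glo luminescence, which quantifies cellular ATP.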

COLO 320DM = test: Antiproliferative activity against human COLO 320DM cells assessed as inhibition of cell proliferation incubated for 3 days by CellTiter-Glo Luminescent Cell Viability Assay; type: functional, cell-based; conditions: 72 h; procedure, shortened: as §1
[5] = target: Proto-oncogene tyrosine-protein kinase Src (Homo sapiens, UniProt P12931); test: Inhibition of human SRC in presence of ATP by cellular assay
Proto-oncogene tyrosine-protein kinase Src, sequence (P12931 2-536 limits assumed): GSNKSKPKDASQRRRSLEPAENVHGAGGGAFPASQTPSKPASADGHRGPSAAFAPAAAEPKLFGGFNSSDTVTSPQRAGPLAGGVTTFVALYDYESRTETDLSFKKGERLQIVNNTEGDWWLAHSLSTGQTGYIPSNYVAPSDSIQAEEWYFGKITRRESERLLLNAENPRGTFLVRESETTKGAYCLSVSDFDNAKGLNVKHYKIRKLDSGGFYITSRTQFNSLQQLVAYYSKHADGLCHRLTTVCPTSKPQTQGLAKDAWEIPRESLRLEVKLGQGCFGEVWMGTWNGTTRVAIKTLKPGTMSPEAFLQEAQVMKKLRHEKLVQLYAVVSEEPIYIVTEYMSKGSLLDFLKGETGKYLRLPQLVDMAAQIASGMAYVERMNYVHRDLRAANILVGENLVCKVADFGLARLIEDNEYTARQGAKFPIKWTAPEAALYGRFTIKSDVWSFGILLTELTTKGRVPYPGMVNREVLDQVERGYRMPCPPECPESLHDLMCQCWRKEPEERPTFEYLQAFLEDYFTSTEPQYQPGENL

DLD-1 = test: Antitumor activity against PAK4 -/+ human DLD-1 cells xenografted in nude mouse assessed as tumor growth inhibition at 20 mg/kg, po administered once daily for 9 to 18 days relative to control; type: functional; conditions: time 9-18 day, read-out: TGI
Procedure, shortened: (§3)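 Tumor cells were implanted s.c. into the right flank of female nu/nu nude mice aged 6–8 weeks. Animals were randomized into treatment groups once tumors were established (example: day 8 postimplant, about 170 mm3, animals >22 g). Compound in 0.5% methylcellulose was given by oral gavage. Tumors were measured with calipers two to three times per week.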

[6] = target: Ribosomal protein S6 kinase alpha-3 (Homo sapiens, UniProt P51812); test: Inhibition of human RSK2 in presence of ATP by cellular assay
Ribosomal protein S6 kinase alpha-3, sequence (P51812 whole entry): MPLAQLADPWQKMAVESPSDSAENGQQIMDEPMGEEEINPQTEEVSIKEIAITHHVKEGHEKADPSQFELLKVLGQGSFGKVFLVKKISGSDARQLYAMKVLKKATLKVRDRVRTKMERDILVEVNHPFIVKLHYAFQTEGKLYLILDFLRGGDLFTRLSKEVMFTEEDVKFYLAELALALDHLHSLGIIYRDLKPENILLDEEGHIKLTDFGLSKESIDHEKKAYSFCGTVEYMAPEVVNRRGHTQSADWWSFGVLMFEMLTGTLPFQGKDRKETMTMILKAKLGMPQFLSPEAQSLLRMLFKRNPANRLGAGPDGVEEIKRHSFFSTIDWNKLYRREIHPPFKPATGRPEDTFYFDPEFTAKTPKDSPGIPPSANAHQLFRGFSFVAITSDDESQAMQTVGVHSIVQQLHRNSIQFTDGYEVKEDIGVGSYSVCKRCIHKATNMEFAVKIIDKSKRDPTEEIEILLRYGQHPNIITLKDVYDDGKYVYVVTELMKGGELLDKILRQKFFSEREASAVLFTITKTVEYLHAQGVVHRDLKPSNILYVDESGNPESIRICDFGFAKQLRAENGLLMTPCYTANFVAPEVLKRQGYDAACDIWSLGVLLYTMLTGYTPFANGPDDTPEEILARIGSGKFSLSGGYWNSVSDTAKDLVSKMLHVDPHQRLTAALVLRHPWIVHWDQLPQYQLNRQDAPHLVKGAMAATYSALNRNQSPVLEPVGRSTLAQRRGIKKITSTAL

[7] = target: Ribosomal protein S6 kinase alpha-2 (Homo sapiens, UniProt Q15349); test: Inhibition of human RSK3 in presence of ATP by cellular assay
Ribosomal protein S6 kinase alpha-2, sequence (Q15349 whole entry): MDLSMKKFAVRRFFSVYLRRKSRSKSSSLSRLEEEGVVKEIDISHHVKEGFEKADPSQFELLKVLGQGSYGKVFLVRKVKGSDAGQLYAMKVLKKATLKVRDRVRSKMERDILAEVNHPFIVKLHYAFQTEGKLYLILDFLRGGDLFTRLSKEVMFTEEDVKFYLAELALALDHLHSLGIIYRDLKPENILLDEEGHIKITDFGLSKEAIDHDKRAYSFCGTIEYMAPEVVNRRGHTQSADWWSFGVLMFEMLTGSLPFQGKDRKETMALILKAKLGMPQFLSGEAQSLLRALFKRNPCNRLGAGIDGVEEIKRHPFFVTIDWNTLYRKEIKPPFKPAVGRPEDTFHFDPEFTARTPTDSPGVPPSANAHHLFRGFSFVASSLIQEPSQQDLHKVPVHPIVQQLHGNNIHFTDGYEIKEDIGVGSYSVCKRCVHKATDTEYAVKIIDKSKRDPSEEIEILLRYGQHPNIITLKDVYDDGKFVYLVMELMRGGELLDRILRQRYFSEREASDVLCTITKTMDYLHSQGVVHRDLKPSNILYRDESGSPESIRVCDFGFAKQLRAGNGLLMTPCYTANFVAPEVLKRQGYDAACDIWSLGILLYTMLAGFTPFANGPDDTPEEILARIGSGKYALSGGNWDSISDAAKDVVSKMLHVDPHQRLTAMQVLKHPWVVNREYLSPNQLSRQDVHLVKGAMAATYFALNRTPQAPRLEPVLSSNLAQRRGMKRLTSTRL

HCT-116 [8] = test: Induction of apoptosis in human HCT-116 cells at 100 nM measured after 48 hrs by fluorescence activated cell sorter analysis; type: functional, cell-based
COLO 205 = test: Inhibition of anchorage independent cell growth in human COLO 205 cells incubated for 6 days by Alamar blue reagent based fluorescence plate reader analysis; type: functional; conditions: COLO 205, 144 h
Procedure, shortened: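 Soft-agar colony formation: bottom layer 0.5% agar (2× DMEM with 1% agarose, 1:1), top layer 0.35% agar holding 4,000 cells; layers set 20–30 min at room temperature, then 1× DMEM containing compound added on top. Incubated 6 days; Alamar blue added and fluorescence read at 540 nm.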

HCT-116 [9] = test: Antitumor activity against human HCT-116 cells xenografted in nude mouse assessed as inhibition of [3H]FLT uptake at 25 mg/kg, po administered once a day for 2 day and measured after 2 hrs post [3H]FLT administration by scintillation counter analysis relative to control; type: functional; conditions: HCT-116, 48 h
Procedure, shortened: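 HCT116 xenograft mice (tumors 300–350 mm3, n = 5 per group) received oral vehicle or compound, with harvests on days 2, 3 and 6. Isoflurane-anesthetized mice were given [3H]FLT (15 nCi/g, i.p.) 2 h before killing. Tumor and liver were weighed, solubilized and scintillation-counted. SUV = C/(ID/W), and uptake is reported as the tumor-to-liver SUV ratio.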

[10] = Drug concentration in nude mouse plasma xenografted with human HCT-116 cells at 0.12 mg/kg administered via pump for 9 days by LC-MS/MS analysis; type: ADME, organism-based; conditions: time 9 day
Panc 04.03 = test: Antiproliferative activity against human Panc 04.03 cells assessed as inhibition of cell proliferation incubated for 3 days by CellTiter-Glo Luminescent Cell Viability Assay; type: functional, cell-based; conditions: Panc 04.03, 72 h; procedure, shortened: as §2
HCT-116 [11] = test: Antitumor activity against human HCT-116 cells xenografted in nude mouse assessed as reduction in BAD phosphorylation at S136 residue at 15 to 150 mg/kg/day administered via pump for 18 hrs by Reverse-Phase protein array analysis; type: functional, organism-based; conditions: dose 15-150 mg/kg/day
NCI-H441 = test: Antiproliferative activity against human NCI-H441 cells assessed as inhibition of cell proliferation incubated for 3 days by CellTiter-Glo Luminescent Cell Viability Assay; type: functional, cell-based; conditions: NCI-H441, 72 h; procedure, shortened: as §2
HCT-116 [12] = test: Antiproliferative activity against human HCT-116 cells assessed as inhibition of cell proliferation incubated for 3 days by CellTiter-Glo Luminescent Cell Viability Assay; type: functional, cell-based; conditions: HCT-116, 72 h; procedure, shortened: as §1
[13] = target: Serine/threonine-protein kinase Chk2 (Homo sapiens, UniProt O96017); test: Inhibition of human CHK2 in presence of ATP
Serine/threonine-protein kinase Chk2, sequence (O96017 whole entry): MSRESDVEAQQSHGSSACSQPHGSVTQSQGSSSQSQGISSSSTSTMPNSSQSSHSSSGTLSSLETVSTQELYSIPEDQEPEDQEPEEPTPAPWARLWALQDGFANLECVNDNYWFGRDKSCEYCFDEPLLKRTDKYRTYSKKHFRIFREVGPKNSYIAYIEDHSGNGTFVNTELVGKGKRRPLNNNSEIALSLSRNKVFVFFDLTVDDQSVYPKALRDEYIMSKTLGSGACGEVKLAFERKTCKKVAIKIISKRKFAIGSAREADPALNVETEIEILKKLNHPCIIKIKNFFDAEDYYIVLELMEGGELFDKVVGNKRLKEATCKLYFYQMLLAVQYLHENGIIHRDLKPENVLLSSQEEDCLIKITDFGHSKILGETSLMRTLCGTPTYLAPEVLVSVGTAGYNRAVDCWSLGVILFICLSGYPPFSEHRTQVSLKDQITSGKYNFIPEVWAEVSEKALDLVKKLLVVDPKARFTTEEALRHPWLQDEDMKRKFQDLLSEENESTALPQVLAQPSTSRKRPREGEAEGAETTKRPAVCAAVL

[14] = target: Protein kinase C theta type (Homo sapiens, UniProt Q04759); test: Inhibition of human PKCtheta in presence of ATP by cellular assay
Protein kinase C theta type, sequence (Q04759 whole entry): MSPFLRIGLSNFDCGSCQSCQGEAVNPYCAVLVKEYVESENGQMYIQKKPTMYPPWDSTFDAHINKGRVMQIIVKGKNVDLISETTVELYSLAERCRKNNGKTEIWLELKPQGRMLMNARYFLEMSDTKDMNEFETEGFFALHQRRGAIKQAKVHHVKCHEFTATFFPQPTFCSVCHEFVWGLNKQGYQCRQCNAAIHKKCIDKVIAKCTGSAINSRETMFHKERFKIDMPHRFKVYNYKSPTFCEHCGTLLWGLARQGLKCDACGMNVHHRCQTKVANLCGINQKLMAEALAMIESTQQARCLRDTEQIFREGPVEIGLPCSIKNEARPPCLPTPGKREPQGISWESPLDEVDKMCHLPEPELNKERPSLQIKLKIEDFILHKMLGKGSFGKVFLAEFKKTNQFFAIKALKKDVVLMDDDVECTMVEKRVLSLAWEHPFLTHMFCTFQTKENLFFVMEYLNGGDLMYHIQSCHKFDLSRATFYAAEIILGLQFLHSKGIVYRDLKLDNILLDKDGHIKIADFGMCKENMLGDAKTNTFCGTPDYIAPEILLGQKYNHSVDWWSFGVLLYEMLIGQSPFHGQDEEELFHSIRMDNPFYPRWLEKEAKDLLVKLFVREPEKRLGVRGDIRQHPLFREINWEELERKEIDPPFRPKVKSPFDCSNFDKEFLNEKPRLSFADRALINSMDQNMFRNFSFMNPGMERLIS

[15] = target: Serine/threonine-protein kinase PAK 4 (Homo sapiens, UniProt O96013)
Serine/threonine-protein kinase PAK 4, sequence (O96013 whole entry, looked up): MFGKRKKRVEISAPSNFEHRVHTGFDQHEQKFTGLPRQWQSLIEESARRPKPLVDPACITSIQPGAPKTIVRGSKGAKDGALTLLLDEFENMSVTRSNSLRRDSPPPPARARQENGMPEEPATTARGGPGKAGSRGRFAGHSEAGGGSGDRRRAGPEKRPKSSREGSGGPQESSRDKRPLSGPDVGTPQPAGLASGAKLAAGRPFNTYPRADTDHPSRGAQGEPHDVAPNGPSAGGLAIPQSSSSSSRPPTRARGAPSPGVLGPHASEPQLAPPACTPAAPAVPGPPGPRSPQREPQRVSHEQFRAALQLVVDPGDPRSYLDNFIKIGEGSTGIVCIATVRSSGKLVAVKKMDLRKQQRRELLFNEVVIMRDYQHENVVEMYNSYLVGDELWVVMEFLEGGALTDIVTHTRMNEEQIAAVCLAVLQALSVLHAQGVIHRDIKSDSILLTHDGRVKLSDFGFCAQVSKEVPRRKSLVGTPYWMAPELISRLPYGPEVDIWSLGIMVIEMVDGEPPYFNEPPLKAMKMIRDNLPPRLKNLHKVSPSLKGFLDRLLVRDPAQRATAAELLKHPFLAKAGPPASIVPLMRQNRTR

HCT-116 [16] = test: Antitumor activity against human HCT-116 cells xenografted in nude mouse assessed as reduction in PKCalpha phosphorylation at S569 residue at 15 to 150 mg/kg/day administered via pump for 18 hrs by Reverse-Phase protein array analysis; type: functional, organism-based; conditions: dose 15-150 mg/kg/day
[17] = Drug concentration in nude mouse plasma xenografted with human HCT-116 cells at 0.36 mg/kg administered via pump for 9 days by LC-MS/MS analysis; type: ADME, organism-based; conditions: time 9 day
HCT-116 [18] = test: Antitumor activity against human HCT-116 cells xenografted in nude mouse assessed as reduction in Src phosphorylation at Y527 residue at 15 to 150 mg/kg/day administered via pump for 18 hrs by Reverse-Phase protein array analysis; type: functional, organism-based; conditions: dose 15-150 mg/kg/day
MDA-MB-453 = test: Antiproliferative activity against human MDA-MB-453 cells assessed as inhibition of cell proliferation incubated for 3 days by CellTiter-Glo Luminescent Cell Viability Assay; type: functional, cell-based; conditions: MDA-MB-453, 72 h; procedure, shortened: as §1
A549 = test: Antitumor activity against human A549 cells xenografted in nude mouse assessed as tumor growth inhibition at 10 mg/kg, po administered once daily for 9 to 18 days relative to control; type: functional; conditions: time 9-18 day, read-out: TGI; procedure, shortened: as §3
M24met = test: Antitumor activity against human M24met cells xenografted in nude mouse assessed as tumor growth inhibition at 25 mg/kg, po administered once daily for 9 to 18 days relative to control; type: functional; conditions: time 9-18 day, read-out: TGI

Tyrosine-protein kinase Fgr, sequence (P09769 whole entry): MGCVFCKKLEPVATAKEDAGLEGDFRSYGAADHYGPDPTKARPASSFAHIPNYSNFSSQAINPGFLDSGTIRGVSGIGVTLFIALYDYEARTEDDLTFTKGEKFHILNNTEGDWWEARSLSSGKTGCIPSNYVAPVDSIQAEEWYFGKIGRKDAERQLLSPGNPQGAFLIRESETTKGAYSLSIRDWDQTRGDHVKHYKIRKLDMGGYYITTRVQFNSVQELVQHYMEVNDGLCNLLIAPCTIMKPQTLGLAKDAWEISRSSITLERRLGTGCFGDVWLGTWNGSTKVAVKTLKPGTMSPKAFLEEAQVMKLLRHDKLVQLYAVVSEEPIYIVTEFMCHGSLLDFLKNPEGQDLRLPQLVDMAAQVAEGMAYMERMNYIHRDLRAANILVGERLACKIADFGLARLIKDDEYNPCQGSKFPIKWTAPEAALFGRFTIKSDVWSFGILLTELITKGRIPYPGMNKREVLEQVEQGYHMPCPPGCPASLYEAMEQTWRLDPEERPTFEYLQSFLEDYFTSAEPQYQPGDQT

- pIC50 [1]: 7.63
- pIC50 (NCI-H1581): 9.22
- pIC50 [2]: 7.34
- pIC50 (COLO 320DM): 6.69
- pIC50 [5]: 5.66
- pIC50 [6]: 6.77
- pIC50 [7]: 5.71
- pIC50 (COLO 205): 6.85
- concentration at 216 h [10]: 0.56 ng/mL
- pIC50 (Panc 04.03): 6.46
- pIC50 (NCI-H441): 8.04
- pIC50 (HCT-116 [12]): 8.62
- pIC50 [13]: 7.89
- pIC50 [14]: 6.25
- T1/2 [15]: 1.13 min
- concentration at 216 h [17]: 1.7 ng/mL
- pIC50 (MDA-MB-453): 7.88
Structure (SMILES): Cc1nc(Nc2n[nH]c3c2CN(C(=O)N[C@H](CN(C)C)c2ccccc2)C3(C)C)c2sccc2n1 [PF-03758309]
- Activity (HCT-116 [3]): 14.37%
- pIC50 [4]: 7.57
- inhibition in vivo at 20 mg/kg (DLD-1): 0%
- Activity (HCT-116 [8]): Active
- inhibition in vivo at 25 mg/kg (HCT-116 [9]): 35.3%
- Activity (HCT-116 [11]): Active
- Activity (HCT-116 [16]): Active
- Activity (HCT-116 [18]): Active
- inhibition in vivo at 10 mg/kg (A549): 71%
- inhibition in vivo at 25 mg/kg (M24met): 85%
